From PubChem BioAssay
TRPN1 ag: activates the zebrafish TRPN1 channel; HEK293 zebrafish TRPN1-YFP, Fluo-8 calcium fluorescence; 100% = response to 87 µM carbachol; activation, % at 3 µM; 220,000 tested, 0.18% active; AID 1424;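 active = activation above its plate's cutoff, the mean activation of test wells on that plate plus 3 SD, cut at about 19% in these data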;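 also: 0% = DMSO alone and 100% = 87 µM carbachol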
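Control set: carbachol 87 µM as high control, DMSO as low control; system: HEK293 stable line with zebrafish TRPN1-YFP; read-out: % activation versus carbachol response; detection: intracellular calcium fluorescence with Fluo-8; doses: single test compound dose, 3 µM nominal, 0.3% DMSO; schedule: dye 1 h 37 °C plus 30 min RT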
TAAR1 ag: human TAAR1 agonism; Q96RJ0; CHO RD-HGA16 TAAR1, Fluo-8 calcium fluorescence; vehicle wells 0%, saturating PEA agonist 100%; activation, % at 3 µM; 360,000 tested, 0.99% active; AID 624467;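 active = activation above the mean activation of all test compounds in the run plus 3 SD, cut at about 38% in these data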
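Assay system: CHO-derived RD-HGA16 cells with stable Gα16 and human TAAR1; timing: 17-24 h seeding, 75 min 37 °C dye, 30 min RT; read-out: % activation from peak over basal fluorescence ratio, DMSO-to-PEA scaled; measured by: kinetic Fluo-8 calcium fluorescence; benchmarks: low control DMSO, high control PEA (EC100); doses: 3 µM single concentration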
TAAR1 antag: human TAAR1 antagonism. inhibition, % at 3 µM. CHO RD-HGA16 TAAR1, Fluo-8 calcium fluorescence, antagonist. 360,000 tested, 1.5% active. Q96RJ0;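 active = inhibition above a per-plate cutoff, the mean inhibition of test compounds on that plate plus 3 SD, cut at about 49% in these data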;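 also: 0% = DMSO plus EC80 beta-PEA response and 100% = DMSO alone without agonist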
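System: CHO RD-HGA16 cells bearing hTAAR1. Reagent: EC80 β-phenethylamine stimulus. Schedule: seeding 17-24 h prior, 75-min 37 °C, 30-min RT dye loading. Signal: Fluo-8 intracellular calcium dye fluorescence, real-time kinetic reads. Read-out: % inhibition from peak post-agonist over basal fluorescence ratio. Benchmarks: vehicle wells and EC80 agonist wells. Replicates: n of 1.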
TRPML3 agonist: activates the human TRPML3 channel; HEK293 TRPML3-YFP, Fluo-8 calcium fluorescence; 100% = the carbachol control signal; activation, % at 3 µM; 220,000 tested, 0.29% active; AID 1448;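 active = activation above its plate's cutoff, the mean activation of the plate's test wells plus 3 SD, cut at about 12% in these data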;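 also: 0% = DMSO only wells and 100% = carbachol wells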
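Material: TRPML3-YFP stable HEK293 cells | Dosing: One concentration, 3 µM nominal, 0.3% DMSO | Timing: 125 s total fluorescence read per well | Technique: Fluo-8 calcium dye fluorescence, ex 470-495, em 515-575 nm | Measure: Percent activation from peak-to-basal fluorescence ratio, scaled between DMSO and carbachol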
LANA-H2B inh: blocks KSHV LANA binding to histone H2A/H2B | cell-free LANA-H2A/H2B peptide, fluorescence polarization | Q9QR71 | 320,000 tested, 0.6% active | inhibition, % (no concentration beside the values); in the data active = inhibition mostly above about 10%, no sharp cut-off; inactive = mostly below about 6.7%
GPR7 antagonist: blocks human GPR7 receptor signaling; GPR7-expressing cells, fluorescence antagonist assay; inhibition, % at 4.4 µM; 290,000 tested, 1.1% active; in the data active = inhibition above about 16%, passing the limit was not always enough;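 also: cells stimulated with the agonist NPW; 0% = agonist with vehicle and 100% = vehicle without agonist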
Target sequence (P48145 whole entry, looked up): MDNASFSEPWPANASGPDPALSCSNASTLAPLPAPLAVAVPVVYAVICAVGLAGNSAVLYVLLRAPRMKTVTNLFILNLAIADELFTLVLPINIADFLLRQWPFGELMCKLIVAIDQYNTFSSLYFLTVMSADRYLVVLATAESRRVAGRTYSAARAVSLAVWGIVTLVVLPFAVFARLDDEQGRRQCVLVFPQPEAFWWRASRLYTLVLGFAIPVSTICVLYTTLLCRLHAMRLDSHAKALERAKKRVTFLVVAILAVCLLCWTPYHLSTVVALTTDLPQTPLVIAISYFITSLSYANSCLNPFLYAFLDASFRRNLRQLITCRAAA
TAAR1 ag conf: confirmation of human TAAR1 agonists; shares compounds with TAAR1 ag; CHO RD-HGA16 TAAR1, Fluo-8 calcium fluorescence; scaled: DMSO 0%, maximal phenethylamine 100%; activation, % at 3 µM; 2,400 tested, 82% active; AID 651783;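 active = activation above a cutoff set at the run's mean compound activation plus 3 SD, cut at about 39% in these data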
Ga16 ag counter: nonselective agonism, TAAR1 counter-screen. shares compounds with TAAR1 ag. CHO-Ga16 parental, Fluo-8 calcium fluorescence; normalized to maximal ATP response, DMSO zero. activation, % at 3 µM. 2,400 tested, 50% active. AID 651787;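 active = activation above the run cutoff, the mean activation over all tested wells plus 3 SD, cut at about 12% in these data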;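 also: 0% = DMSO wells and 100% = maximal ATP response on the peak over basal ratio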
TAAR1 desens: counter-screen for human TAAR1 agonists: agonists that desensitize TAAR1; CHO RD-HGA16 hTAAR1, Fluo-8 calcium, beta-PEA response inhibition; 2,400 tested, 46% active; inhibition, % at 3 µM; shares compounds with TAAR1 ag;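 active = inhibition above the run cutoff, the mean inhibition of all test compounds plus 3 SD, cut at about 49% in these data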;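 also: beta-PEA stimulus applied at its EC80; loss of beta-PEA calcium signal after compound pretreatment read as receptor desensitization; 0% = DMSO with beta-PEA at EC80 and 100% = DMSO alone without agonist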
Ga16 nonsel ant: nonselective Ga16 antagonism, counter-screen; shares compounds with TAAR1 ag; inhibition, % at 3 µM; CHO-Ga16 ATP-induced calcium, Fluo-8 fluorescence; 2,400 tested, 39% active;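 active = inhibition above the plate's mean compound inhibition plus 3 SD, computed per plate, cut at about 22% in these data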;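 also: 0% = EC80 ATP with DMSO and 100% = DMSO wells without ATP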
Numbers without * were called inactive; / = no result shown. In the library only some 3.4% were active in any assay of this set; here they are far more common.

SMILES	TRPN1 ag	TAAR1 ag	TAAR1 antag	TRPML3 agonist	LANA-H2B inh	GPR7 antagonist	TAAR1 ag conf	Ga16 ag counter	TAAR1 desens	Ga16 nonsel ant
O=C(c1[nH]c(C(F)(F)F)nc1-c1ccccc1)N1CCc2ccccc2C1	/	81*	11	/	/	/	93*	4	56*	1
CC(=O)C1(O)C(C)CC2C3CC=C4CC(O)CCC4(C)C3CCC21C (centres undefined)	/	2	-4	/	/	/	/	/	/	/
CNc1nc(-c2ccc3c(c2)CCN3C(=O)c2ccccc2F)c(C)s1	0	-2	25	0	-1	-13	/	/	/	/
O=C(c1ccc([N+](=O)[O-])cc1)N1CCCC1	-1	2	-11	1	-3	-5	/	/	/	/
Oc1ccc(Cl)cc1C=NCCc1ccccc1	1	/	/	0	-5	-8	/	-1	/	10
c1ccc(CCCNCCCn2cnc3c(OCc4ccccc4)ncnc32)cc1	/	19	9	/	/	/	/	/	/	/
OCC1COC(c2ccccc2)=N1 (centres undefined)	/	39*	-14	/	/	/	6	2	10	12
Cc1cccc(C)c1NC(=O)C1C(c2ccc3c(c2)OCO3)=Nc2ccccc2N1C(=O)c1ccccn1 (centres undefined)	/	3	12	/	/	/	/	/	/	/
CN(CCO)c1ccc(C=NNc2ccc([N+](=O)[O-])cc2S(=O)(=O)Nc2ccccc2C(=O)O)cc1	/	2	-31	/	-1	/	/	/	/	/
CCCCN1CC(COCc2ccccc2)Oc2cccc(N3CCCCC3)c2S1(=O)=O (centres undefined)	/	-1	-35	/	/	/	/	/	/	/
C[C@H]1COc2cc(N3CCOCC3)ccc2S(=O)(=O)N1	/	1	12	/	/	/	/	/	/	/
Cc1cc(Cl)nc(Cl)c1C(=O)NCCc1ccccc1	/	/	/	/	2	/	/	2	/	8
O=C(CC1C(=O)NCCN1CCCc1ccccc1)NCCc1ccccc1F (centres undefined)	/	75*	44	/	2	3	93*	1	72*	0
CC(=O)Nc1ccc(/C=N\NC(=O)CNS(=O)(=O)c2ccc([N+](=O)[O-])cc2)cc1	-1	0	11	0	1	12	/	/	/	/
COc1ccc(/C=C/C(=O)Nc2cccc(S(=O)(=O)N3CCOCC3)c2)cc1OC	/	5	14	/	/	/	/	/	/	/
CCN(CC)c1ccc(/C=C(/C#N)c2nc3ccccc3[nH]2)c(OC(C)C)c1	24*	92*	99*	15*	4	6	25	30*	65*	64*
Cc1ccc(CN2CCNC(=O)C2CC(=O)N(C)CCc2ccccc2)cc1 (centres undefined)	0	59*	-11	0	-3	-13	78*	0	37	0
CC1(O)C(=O)C2(C)C=CC1C1C(=O)N(c3ccccc3)C(=O)C12 (centres undefined)	/	1	-6	/	/	/	/	/	/	/
O=C(NCCNC(=O)c1ccc(-c2ccc(Cl)c(Cl)c2)o1)c1cnccn1	/	63*	82*	/	0	-1	57*	40*	72*	51*
CCN=C1NC(c2ccc(C(F)(F)F)cc2)C(C(=O)OC)=C(C)N1Cc1ccccc1C(F)(F)F (centres undefined)	/	19	21	/	/	/	/	/	/	/
O=C(NCCc1ccccc1)C1CCCN(S(=O)(=O)c2cccc3nsnc23)C1 (centres undefined)	1	97*	72*	0	3	-17	85*	6	91*	15
COc1ccc(OC(=O)NCCc2ccccc2)cc1	-1	57*	-23	-1	2	-8	84*	4	73*	10
Cc1ccc(-n2c(-c3ccccc3)c[n+]3c2CCC3)cc1	1	6	-4	1	8	10	/	/	/	/
CCOC(=O)c1c(NC(=O)CSc2nnc(C)s2)sc2c1CCCCC2	0	58*	-11	0	1	5	40*	23*	12	15
Cc1cc(C)c2c(=O)[nH]c(SCC(=O)NCCc3ccccc3)nc2n1	0	70*	35	0	-5	1	70*	8	37	6
CCOCc1nc2nc(Cl)c(Cl)nc2[nH]1	/	8	-4	/	/	/	/	/	/	/
CC1CCCN(C(=O)c2ccc(-c3ccccc3Cl)o2)C1 (centres undefined)	/	9	1	/	2	/	/	/	/	/
Cc1cnc(NC(=O)CCCSc2nc3ccccc3s2)s1	0	53*	61*	0	0	5	9	2	2	4
